Columns and labels:
[1] = Biodistribution in rhesus monkey entorhinal cortex at 150.3 MBq, iv after 0.75 mins; format: ADME, organism-based, Macaca mulatta; details: in vivo, 45 s
How it was run: (§1)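 Single male rhesus monkey anesthetized with ketamine 10 mg/kg im, head fixed. Attenuation correction by 20 min 68Ge-68Ga transmission scan. [11C]-tracer in saline (pH 7.4) given iv, specific radioactivity 2.9 TBq/μmol at injection. Dynamic 3D PET emission scan over 90 min in frames of 0.5 to 5 min. MRI T1 images used to define VOIs. Uptake expressed as […].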

[2] = Biodistribution in rhesus monkey entorhinal cortex at 150.3 MBq, iv after 2.25 mins; format: ADME, organism-based, Macaca mulatta; details: in vivo, 135 s; how it was run: as §1
[3] = Biodistribution in rhesus monkey cingulate cortex at 150.3 MBq, iv after 3.5 mins; format: ADME, organism-based, Macaca mulatta; details: in vivo
How it was run: (§2)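 Male rhesus monkey under ketamine (10 mg/kg im) with head fixation. After a 20 min 68Ge-68Ga transmission scan, the [11C]-labelled tracer in saline (pH 7.4) was injected iv, at 2.9 TBq/μmol specific radioactivity at injection. A dynamic 3D PET scan followed over 90 min (6×0.5, 7×1, 20×2, 8×5 min frames). Regions were defined on T1-weighted 1.5 T MRI, and uptake is given as %ID/mL.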

Hippocampus [4] = test: Biodistribution in rhesus monkey hippocampus at 150.3 MBq, iv after 6.5 mins; format: ADME, organism-based, Macaca mulatta; details: in vivo
How it was run: (§3)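 Male rhesus monkey under ketamine 10 mg/kg im, head fixed; 20 min 68Ge-68Ga transmission scan, then 90 min dynamic 3D PET (6×0.5, 7×1, 20×2, 8×5 min frames) after iv [11C]-labelled tracer in saline, specific radioactivity about 2.9 TBq/μmol at injection. Regions defined on T1-weighted MRI; uptake expressed as % injected dose per mL.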

[5] = Biodistribution in rhesus monkey entorhinal cortex at 150.3 MBq, iv after 13 mins; format: ADME, organism-based, Macaca mulatta; details: in vivo; how it was run: as §1
Striatum [6] = test: Biodistribution in rhesus monkey striatum at 150.3 MBq, iv after 13 mins; format: ADME, organism-based, Macaca mulatta; details: in vivo
[7] = Biodistribution in rhesus monkey cerebellum at 150.3 MBq, iv after 15 mins; format: ADME, organism-based, Macaca mulatta; details: in vivo, 0.25 h; how it was run: as §2
[8] = Biodistribution in rhesus monkey entorhinal cortex at 170.3 MBq, iv after 17 mins; format: ADME, organism-based, Macaca mulatta; details: in vivo, in the assay text read “150.3 MBq” for “170.3 MBq”; how it was run: as §1
[9] = Biodistribution in rhesus monkey entorhinal cortex at 150.3 MBq, iv after 27 mins; format: ADME, organism-based, Macaca mulatta; details: in vivo, 0.45 h; how it was run: as §1
Striatum [10] = test: Biodistribution in rhesus monkey striatum at 150.3 MBq, iv after 27 mins; format: ADME, organism-based, Macaca mulatta; details: in vivo, 0.45 h
[11] = Biodistribution in rhesus monkey cingulate cortex at 150.3 MBq, iv after 29 mins; format: ADME, organism-based, Macaca mulatta; details: in vivo; how it was run: as §2
[12] = Biodistribution in rhesus monkey retina at 150.3 MBq, iv after 29 mins; format: ADME, organism-based, Macaca mulatta; details: in vivo
[13] = Biodistribution in rhesus monkey occipital lobe at 150.3 MBq, iv after 31 mins; format: ADME, organism-based, Macaca mulatta; details: in vivo; how it was run: as §3
Hippocampus [14] = test: Biodistribution in rhesus monkey hippocampus at 150.3 MBq, iv after 33 mins; format: ADME, organism-based, Macaca mulatta; details: in vivo, 0.55 h; how it was run: as §3
Hippocampus [15] = test: Biodistribution in rhesus monkey hippocampus at 150.3 MBq, iv after 35 mins; format: ADME, organism-based, Macaca mulatta; details: in vivo; how it was run: as §3
Hippocampus [16] = test: Biodistribution in rhesus monkey hippocampus at 150.3 MBq, iv after 39 mins; format: ADME, organism-based, Macaca mulatta; details: in vivo, 0.65 h; how it was run: as §3
[17] = Biodistribution in rhesus monkey cerebellum at 150.3 MBq, iv after 39 mins; format: ADME, organism-based, Macaca mulatta; details: in vivo, 0.65 h; how it was run: as §2
Hippocampus [18] = test: Biodistribution in rhesus monkey hippocampus at 150.3 MBq, iv after 41 mins; format: ADME, organism-based, Macaca mulatta; details: in vivo; how it was run: as §3
[19] = Biodistribution in rhesus monkey entorhinal cortex at 150.3 MBq, iv after 45 mins; format: ADME, organism-based, Macaca mulatta; details: in vivo, 0.75 h; how it was run: as §1
[20] = Biodistribution in rhesus monkey retina at 150.3 MBq, iv after 45 mins; format: ADME, organism-based, Macaca mulatta; details: in vivo, 0.75 h
Hippocampus [21] = test: Biodistribution in rhesus monkey hippocampus at 150.3 MBq, iv after 47 mins; format: ADME, organism-based, Macaca mulatta; details: in vivo; how it was run: as §3
Hippocampus [22] = test: Biodistribution in rhesus monkey hippocampus at 150.3 MBq, iv after 67.5 mins; format: ADME, organism-based, Macaca mulatta; details: in vivo, 1.125 h; how it was run: as §3
[23] = Biodistribution in rhesus monkey cingulate cortex at 150.3 MBq, iv after 77.5 mins; format: ADME, organism-based, Macaca mulatta; details: in vivo; how it was run: as §1
[24] = Biodistribution in rhesus monkey retina at 150.3 MBq, iv after 77.5 mins; format: ADME, organism-based, Macaca mulatta; details: in vivo
[25] = Biodistribution in rhesus monkey retina at 150.3 MBq, iv after 2.75 mins; format: ADME, organism-based, Macaca mulatta; details: in vivo, 165 s
[26] = Biodistribution in rhesus monkey occipital lobe at 150.3 MBq, iv after 8.5 mins; format: ADME, organism-based, Macaca mulatta; details: in vivo
Striatum [27] = test: Biodistribution in rhesus monkey striatum at 150.3 MBq, iv after 52.5 mins; format: ADME, organism-based, Macaca mulatta; details: in vivo, 0.875 h
Hippocampus [28] = test: Biodistribution in rhesus monkey hippocampus at 150.3 MBq, iv after 72.5 mins; format: ADME, organism-based, Macaca mulatta; details: in vivo; how it was run: as §3
[29] = Biodistribution in rhesus monkey retina at 150.3 MBq, iv after 72.5 mins; format: ADME, organism-based, Macaca mulatta; details: in vivo
[30] = Biodistribution in rhesus monkey cerebellum at 150.3 MBq, iv after 17 mins; details: in vivo

[11CH3]Oc1cccc(C(=O)NCCN2CCN(c3ncccc3C#N)CC2)c1
Drug uptake [1]: 36.57 kBq/ml | Drug uptake [2]: 40.15 kBq/ml | Drug uptake [3]: 42.88 kBq/ml | Drug uptake (Hippocampus [4]): 37.33 kBq/ml | Drug uptake [5]: 22.48 kBq/ml | Drug uptake (Striatum [6]): 24.68 kBq/ml | Drug uptake [7]: 19.28 kBq/ml | Drug uptake [8]: 20.28 kBq/ml | Drug uptake [9]: 14.48 kBq/ml | Drug uptake (Striatum [10]): 16.63 kBq/ml | Drug uptake [11]: 15.04 kBq/ml | Drug uptake [12]: 56.95 kBq/ml | Drug uptake [13]: 12.89 kBq/ml | Drug uptake (Hippocampus [14]): 13.18 kBq/ml | Drug uptake (Hippocampus [15]): 12.16 kBq/ml | Drug uptake (Hippocampus [16]): 12.1253 kBq/ml | Drug uptake [17]: 10.98 kBq/ml | Drug uptake (Hippocampus [18]): 11.5929 kBq/ml | Drug uptake [19]: 10.89 kBq/ml | Drug uptake [20]: 56.64 kBq/ml | Drug uptake (Hippocampus [21]): 9.35 kBq/ml | Drug uptake (Hippocampus [22]): 8.799 kBq/ml | Drug uptake [23]: 9.3 kBq/ml | Drug uptake [24]: 50.63 kBq/ml | Drug uptake [25]: 37.33 kBq/ml | Drug uptake [26]: 25.53 kBq/ml | Drug uptake (Striatum [27]): 10.06 kBq/ml | Drug uptake (Hippocampus [28]): 8.523 kBq/ml | Drug uptake [29]: 51.43 kBq/ml | Drug uptake [30]: 18.41 kBq/ml
